CRFR2-BP ag: agonists of CRF-BP/CRF-R2 complex, primary screen, cell-based, HEK293, calcium dye fluorescence, uHTS | CRF-binding protein / CRF receptor 2 complex (human) | calcium dye fluorescence (FLIPR); percent of saturating CRF peptide response | activation, % at 13.2 µM | 0.46% of 350,000 active | AID 588473, 2011;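 active = activation of at least 50%, plus an integration ratio under a set limit after plate pattern correction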;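 note: plate controls were neutral control wells without compound for no effect and CRF at EC100 for full effect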
zfTRPN1 agonist: zebrafish TRPN1 channel agonists, primary screen, cell-based, HEK293, calcium fluorescence | transient receptor potential cation channel N1 (TRPN1/NompC), Danio rerio | HEK293 zebrafish TRPN1-YFP, Fluo-8 calcium fluorescence; 100% = response to 87 µM carbachol | activation, % at 3 µM | 0.18% of 220,000 active;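 active = activation above its plate's cutoff, the mean activation of test wells on that plate plus 3 SD, cut at about 19% in these data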;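 note: 0% = DMSO alone and 100% = 87 µM carbachol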
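Assay system: Zebrafish TRPN1-YFP in HEK293 cells | Incubation: Dye loading 1 h at 37 °C, then 30 min room temperature | Measured by: Kinetic Fluo-8 fluorescence, ex 470-495, em 515-575 nm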
TRPML3 agonist: human TRPML3 channel agonists, primary screen, cell-based, HEK293 TRPML3-YFP, Fluo-8 calcium fluorescence, 3 µM | 0.29% of 220,000 active | activation, % at 3 µM | Mucolipin-3 (Homo sapiens), Q8TDD5 | 100% = the carbachol control signal;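 active = activation above its plate's cutoff, the mean activation of the plate's test wells plus 3 SD, cut at about 12% in these data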;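 note: 0% = DMSO only wells and 100% = carbachol wells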
Target sequence (Q8TDD5 whole entry, looked up): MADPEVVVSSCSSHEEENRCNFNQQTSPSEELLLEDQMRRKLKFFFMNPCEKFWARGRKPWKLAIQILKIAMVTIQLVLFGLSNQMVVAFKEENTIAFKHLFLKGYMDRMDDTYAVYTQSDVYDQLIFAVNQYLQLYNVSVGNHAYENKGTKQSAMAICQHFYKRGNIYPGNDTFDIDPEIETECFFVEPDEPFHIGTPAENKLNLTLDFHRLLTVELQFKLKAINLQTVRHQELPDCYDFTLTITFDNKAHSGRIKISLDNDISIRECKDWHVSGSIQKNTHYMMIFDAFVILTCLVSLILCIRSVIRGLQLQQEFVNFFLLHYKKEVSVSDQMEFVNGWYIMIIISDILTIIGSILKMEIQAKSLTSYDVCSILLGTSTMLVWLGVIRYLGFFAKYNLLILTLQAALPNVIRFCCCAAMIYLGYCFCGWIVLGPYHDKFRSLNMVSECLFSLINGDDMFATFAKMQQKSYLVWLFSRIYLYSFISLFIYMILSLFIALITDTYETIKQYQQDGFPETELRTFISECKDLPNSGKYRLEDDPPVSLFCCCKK
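system = HEK293 cells stably carrying human TRPML3-YFP | doses = one concentration, 3 µM nominal, 0.3% DMSO | timing = dye loading 1 h 37 °C then 30 min ambient, 125 s read | detection = Fluo-8 calcium dye fluorescence, ex 470-495, em 515-575 nm | benchmarks = high control carbachol 87 µM, low control DMSO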
VIM-2 inhibitor: VIM-2 metallo-beta-lactamase inhibitors, primary screen, biochemical, epi-absorbance readout, Pseudomonas aeruginosa enzyme; 0.89% of 290,000 active; inhibition, % at 5.6 µM; purified VIM-2, nitrocefin hydrolysis, epi-absorbance fluorescence;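 active = inhibition above the mean of all tested compounds plus 3 SD, cutoff set per screening run, cut at about 7.5% in these data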;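 note: red hydrolysis product quenches plate fluorescence so inhibitors raise well fluorescence; 0% = enzyme with DMSO and 100% = DMSO without enzyme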
IMP-1 inh-1: IMP-1 metallo-beta-lactamase inhibitors, primary screen, biochemical, epi-absorbance readout, Pseudomonas aeruginosa enzyme | purified IMP-1, nitrocefin hydrolysis, epi-absorbance fluorescence | inhibition, % at 5.6 µM | 0.45% of 290,000 active | AID 1556, 2009;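 active = inhibition above the mean plus 3 SD of all compounds in the same screening run, cut at about 4.5% in these data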;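 note: 0% = IMP-1 with DMSO and 100% = DMSO wells lacking enzyme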
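System: purified IMP-1; amount: IMP-1 0.2 nM before substrate addition; compound: single dose, 5.6 µM; times: 25 °C, 15 min preincubation, 25 min reaction; signal: Epi-absorbance via hydrolysed-nitrocefin quenching of white-plate fluorescence, 480/530 nm, EDTA stop; benchmarks: DMSO with and without IMP-1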
CRFR2-BP antag: antagonists of CRF-BP/CRF-R2 complex, primary screen, cell-based, HEK293, calcium dye fluorescence, uHTS; CRF-induced calcium fluorescence; inhibition, % at 11.8 µM; 0.59% of 350,000 active; AID 588475, 2011;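 active = inhibition of the ligand-induced calcium signal above about 50% at the single tested concentration, limit read from the data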
IMP-1 inh-2: IMP-1 metallo-beta-lactamase inhibitors, confirmation, selectivity assay for selective VIM-2 inhibitor project, biochemical, epi-absorbance readout, triplicate. purified IMP-1, nitrocefin hydrolysis, epi-absorbance fluorescence. shares compounds with VIM-2 inhibitor. inhibition, % at 5.6 µM. AID 1856, 2009. 1,300 tested, under 10 active; call rule not given here;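 note: 0% = enzyme with vehicle and 100% = vehicle without enzyme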
VIM-2 FRET ctr: VIM-2 inhibitors in FRET format, confirmation, artefact control for selective VIM-2 inhibitor project, biochemical, epi-absorbance artifact exclusion; shares compounds with VIM-2 inhibitor; purified VIM-2, CCF2 FRET substrate hydrolysis; inhibition, % at 5.6 µM; 23% of 1,300 active;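 active = inhibition above the mean of all tested compounds plus 3 SD, cut at about 19% in these data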;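 note: 0% = VIM-2 plus DMSO and 100% = no enzyme wells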
TEM-1 inh: TEM-1 serine beta-lactamase inhibitors, counter-screen for VIM-2 inhibitor project, biochemical, epi-absorbance, HTS. shares compounds with VIM-2 inhibitor. Purified TEM-1, nitrocefin hydrolysis, epi-absorbance fluorescence. inhibition, % at 5.6 µM. 3% of 1,300 active. AID 1866, 2009;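 active = inhibition above that campaign's mean inhibition plus 3 SD, cut at about 0.46% in these data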;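 note: 0% = TEM-1 with DMSO and 100% = TEM-1 with 100 µM potassium clavulanate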
VIM-2 confirm 2: VIM-2 metallo-beta-lactamase inhibitors, confirmation, biochemical, epi-absorbance, hits shared with IMP-1 screen; purified VIM-2, nitrocefin hydrolysis; shares compounds with VIM-2 inhibitor; AID 2187, 2009; inhibition, % at 5.6 µM; 96% of 1,300 active;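 active = inhibition of the VIM-2 beta-lactamase enzyme above about 11% from the earlier first-round screen, limit read from the data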;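 note: 0% = VIM-2 with DMSO and 100% = buffer wells without enzyme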
* = called active by the depositor; . = not tested or not shown. Sampled rows, rich in hits. Any-hit rate of the full collection: about 2.1%.

SMILES	CRFR2-BP ag	zfTRPN1 agonist	TRPML3 agonist	VIM-2 inhibitor	IMP-1 inh-1	CRFR2-BP antag	IMP-1 inh-2	VIM-2 FRET ctr	TEM-1 inh	VIM-2 confirm 2
Cc1ccc(NC(=Nc2ccc(Br)cc2)N2CCOCC2)cc1C	1	.	.	-2	-3	-7	.	.	.	.
COc1cnc(-c2ccccn2)nc1Oc1ccc(F)cc1F	1	-1	0	18*	-5	-23	-5	-30	-4	29*
Cn1ccnc1SCC(=O)c1cccc(C(F)(F)F)c1	0	.	.	4	-3	-4	.	.	.	.
Cc1ccc(S(=O)(=O)n2cnc3cc([N+](=O)[O-])ccc32)cc1C	-2	0	1	-4	-1	21	.	.	.	.
CN1CCN(C(=O)CSc2nc(-c3ccco3)cc(C(F)(F)F)n2)CC1	-2	-1	0	43*	0	14	-3	2	-6	57*
CN(C)S(=O)(=O)N1CCN(c2ccccc2Cl)CC1	1	1	3	-2	-2	9	.	.	.	.
Cc1ccc([N+](=O)[O-])cc1NC(=S)NC(=O)CC(C)(C)C	-1	3	0	3	0	-42	.	.	.	.
O=C(CCn1c(=S)oc2ccccc21)Nc1ccccc1Br	-1	.	.	-3	-1	-1	.	.	.	.
CCOc1ccc(C(C(=O)NC2CCCC2)N(Cc2ccccc2)C(=O)c2nsc(Cl)c2Cl)cc1 (stereo not drawn)	5	0	1	1	2	0	.	.	.	.
Cn1c(C(=O)NCCCN2CCOCC2)cc2c(=O)n(C)c3ccccc3c21	-2	3	1	18*	-3	1	-3	-2	-4	28*
COc1ccc(C(=O)NC(C)c2ccc(-n3ccnc3)cc2)c(OC)c1 (stereo not drawn)	-3	.	.	22*	-3	7	-5	-7	-8	34*
Cc1c(C)c2c(OCC(=O)N3CCC[C@H]3C(=O)O)cc3c(c2oc1=O)CCC(C)(C)O3	-1	.	.	70*	-3	6	-4	85*	-6	72*
Cn1c(C(=O)NCC2CCCO2)cc2c(=O)n(C)c3ccccc3c21 (stereo not drawn)	-1	2	0	15*	-1	11	-3	0	-6	20*
CC(Oc1cc2oc(=O)c3c(c2cc1Cl)CCC3)C(=O)NC1CC(C)(C)NC(C)(C)C1 (stereo not drawn)	1	.	.	25*	-5	-6	-2	-4	-2	35*
O=C(Nc1cccc(C(F)(F)F)c1)C1CC(=O)N(Cc2ccco2)C1 (stereo not drawn)	-2	.	.	.	.	-2	.	.	.	.
CCN(CC)CCSc1nnc2c3cc(C)ccc3n(Cc3ccccc3)c2n1	0	0	0	23*	-2	0	-3	4	-7	43*
O=Cc1c(NCc2ccc(Cl)cc2)c2ccccc2[nH]c1=O	1	.	.	14*	-4	16	-3	38*	-6	24*
O=C(Nc1ccc2nc(-c3cccnc3)[nH]c2c1)c1ccccc1F	-1	1	0	49*	-1	-7	-1	0	-1	4
CCSc1nccc(-c2nn(-c3ccc(C)cc3)ccc2=O)n1	2	-1	0	28*	0	1	-1	4	0	39*
Cc1c(C)c2c(OCC(=O)N3CCC(O)CC3)cc3c(c2oc1=O)CCC(C)(C)O3	-1	.	.	4	-1	10	.	.	.	.
Clc1ccccc1-c1ccc(/C=N/n2cnnc2)o1	-3	-1	0	21*	-4	16	-3	-1	-6	42*
Cn1c(C(=O)NCc2ccccn2)cc2c(=O)n(C)c3ccccc3c21	1	1	0	16*	2	0	-3	3	-6	25*
CCN(CC)CCNC(=O)c1cn(CC)c2cc(N3CCN(C(=O)c4ccco4)CC3)c(F)cc2c1=O	2	2	1	4	-4	21	.	.	.	.
Cc1c(C)c2c(OCC(=O)N[C@@H](C)C(=O)O)cc3c(c2oc1=O)CCC(C)(C)O3	-3	.	.	46*	-3	3	-2	70*	-6	53*
CN(C)S(=O)(=O)c1cccc(NC(=S)N/N=C/C(c2ccccc2)c2ccccc2)c1	-2	2	0	21*	-6	16	-3	35*	-8	23*
SMILES	CRFR2-BP ag	zfTRPN1 agonist	TRPML3 agonist	VIM-2 inhibitor	IMP-1 inh-1	CRFR2-BP antag	IMP-1 inh-2	VIM-2 FRET ctr	TEM-1 inh	VIM-2 confirm 2
N#Cc1ccccc1OCC(=O)N1CCN(C(=O)c2ccco2)CC1	0	.	.	-4	-2	-4	.	.	.	.
O=[N+]([O-])c1ccc(-c2ccc(/C=N/n3cnnc3)o2)c(Br)c1	0	.	.	45*	-3	0	-2	7	-3	57*
S=C1NCCC12C(=S)Nc1ccccc12 (stereo not drawn)	0	.	.	.	.	6	.	.	.	.
CCCN1CCN(CCCNC(=O)c2cc3c(=O)[nH]c4ccc(C)cc4c3s2)CC1	-1	-1	1	6	-4	-4	.	.	.	.
CCOC(=O)c1cnc(-n2nc(C)cc2C)nc1NC1CCCCC1	-4	3	2	14*	-5	-6	-6	-28	-7	28*
Cc1nnsc1C(=O)N/N=C/c1ccccc1	0	1	0	-1	-3	-10	.	.	.	.
O=S1(=O)CCS(=O)(=O)C1c1ccccc1	2	.	.	.	.	-6	.	.	.	.
Cc1ccc(NC(=O)c2cc3ccccc3oc2=N)cc1	5	.	.	-2	-3	0	.	.	.	.
COC(=O)C1=C(C)N(C)C(=O)NC1c1cccc2ccccc12 (stereo not drawn)	-2	.	.	-1	-1	13	.	.	.	.
